Values after ≈ are worked out from the molar mass of the structure shown.
What was measured:
[1] = Cytotoxicity at 5 ug/mL against MSV transformed (S+L-cells) cells; type: cell-based; settings: mouse
How it was run: (§1)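 Colony-forming (plating efficiency) assay. 200 C3H or S+L- 3T3 FL cells per well, grown in McCoy's 5a with 10% heat-inactivated FCS. Various product concentrations are added 24 h after seeding. Colonies are stained with May Grunwald Giemsa and counted on day +9. Percent colony formation is taken relative to untreated control cells, set as 100% plating efficiency.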

[2] = Percent inhibition at 2.5 ug/mL for focus formation on day +5, using MSV assay on C3H cells with optimal amount of helper virus; type: functional; settings: Mus musculus
How it was run: (§2)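 MSV focus assay on C3H cells. 8 × 10⁴ cells are seeded per 60-mm dish and pretreated 24 h later with 20 µg/mL DEAE-dextran. Cells are infected with diluted MSV alone or MSV plus MuLV helper, with adsorption for 30 min at 37 °C. Filtered aqueous compound, diluted in medium, is added right after infection. Foci are counted on days 5 and 10. MSV titer was 7×10⁶.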

[3] = Percent inhibition at 5 ug/mL for focus formation on day +5, using MSV assay on C3H cells with optimal amount of helper virus; type: functional; settings: Mus musculus; how it was run: as §2
[4] = Cytotoxicity at 10 ug/mL against MSV transformed (S+L-cells) cells; type: cell-based; settings: mouse; how it was run: as §1
[5] = Cytotoxic dose that inhibit multiplication of normal fibroblast cells (C3H cells); type: cell-based; settings: mouse, read-out: CD50 (the source's name)
How it was run: (§3)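 Growth assay on C3H mouse fibroblasts. 10⁴ cells are seeded per well, and different doses of product are added 24 h later. Cellular growth and morphology are examined on day +5.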

[6] = Percent inhibition at 3 ug/mL for focus formation on day +10, using MSV assay on C3H cells without the addition of helper virus; type: functional; settings: Mus musculus; how it was run: as §2
[7] = Cytotoxicity at 20 ug/mL against MSV transformed (S+L-cells) cells; type: cell-based; settings: mouse; how it was run: as §1
Murine leukemia virus = assay: Inhibitory dose against MSV titer in the absence of Murine leukemia virus on day +10; type: functional, Mus musculus; settings: read-out: ID50 (the source's name); how it was run: as §2
[8] = Percent inhibition at 3 ug/mL for focus formation on day +5, using MSV assay on C3H cells without the addition of helper virus; type: functional; settings: Mus musculus; how it was run: as §2
[9] = Cytotoxicity at 5 ug/mL against normal mouse fibroblasts (C3H cells) cells; type: cell-based; how it was run: as §1
[10] = Cytotoxicity at 10 ug/mL against normal mouse fibroblasts (C3H cells) cells; type: cell-based; how it was run: as §1
[11] = Percent inhibition at 5 ug/mL for focus formation on day +10, using MSV assay on C3H cells without the addition of helper virus; type: functional; settings: Mus musculus; how it was run: as §2
[12] = Percent inhibition at 10 ug/mL for focus formation using MLV assay on S+L- cells; type: functional; settings: Mus musculus
[13] = Cytotoxicity at 20 ug/mL against normal mouse fibroblasts (C3H cells) cells; type: cell-based; how it was run: as §1
[14] = Percent inhibition at 10 ug/mL for focus formation on day +10, using MSV assay on C3H cells without the addition of helper virus; type: functional; settings: Mus musculus; how it was run: as §2
[15] = Percent inhibition at 10 ug/mL for focus formation on day +5, using MSV assay on C3H cells without the addition of helper virus; type: functional; settings: Mus musculus; how it was run: as §2
[16] = Percent inhibition at 3 ug/mL for focus formation using MLV assay on S+L- cells; type: functional; settings: Mus musculus
[17] = Percent inhibition at 3 ug/mL for focus formation on day +5, using MSV assay on C3H cells with optimal amount of helper virus; type: functional; settings: Mus musculus; how it was run: as §2
[18] = Percent inhibition at 5 ug/mL for focus formation using MLV assay on S+L- cells; type: functional; settings: Mus musculus
[19] = Percent inhibition at 5 ug/mL for focus formation on day +5, using MSV assay on C3H cells without the addition of helper virus; type: functional; settings: Mus musculus; how it was run: as §2
[20] = Toxic effect on S+L-cell colony formation; type: toxicity; settings: mouse, S+L- cells; read-out: TD50 (the source's name)
How it was run: (§4)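 S+L- (MSV-transformed 3T3 FL) cells grown in McCoy's 5a with 10% heat-inactivated fetal calf serum and antibiotics. Plating efficiency assay: 200 cells seeded per 35-mm well; product added at various concentrations 24 h after seeding. Colonies stained with May Grunwald Giemsa and counted on day +9. Colony formation expressed relative to untreated controls taken as 100% plating efficiency.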

[21] = Percent inhibition at 20 ug/mL for focus formation on day +5, using MSV assay on C3H cells with optimal amount of helper virus; type: functional; settings: Mus musculus; how it was run: as §2
[22] = Percent inhibition at 20 ug/mL for focus formation on day +10, using MSV assay on C3H cells without the addition of helper virus; type: functional; settings: Mus musculus; how it was run: as §2
[23] = Cytotoxic dose that inhibit multiplication of normal fibroblasts; settings: mouse, read-out: CD50 (the source's name); how it was run: as §3
[24] = Percent inhibition at 10 ug/mL for focus formation on day +5, using MSV assay on C3H cells with optimal amount of helper virus; type: functional; settings: Mus musculus; how it was run: as §2
[25] = Percent inhibition at 20 ug/mL for focus formation on day +5, using MSV assay on C3H cells without the addition of helper virus; type: functional; settings: Mus musculus; how it was run: as §2
[26] = Percent inhibition at 100 ug/mL for focus formation using MLV assay on S+L- cells; type: functional; settings: Mus musculus
[27] = Percent inhibition at 100 ug/mL for focus formation on day +5, using MSV assay on C3H cells without the addition of helper virus; type: functional; settings: Mus musculus; how it was run: as §2
[28] = Toxic effect on S+L- cell colony formation; type: toxicity; settings: mouse, S+L- cells; read-out: TD50 (the source's name); how it was run: as §4
[29] = Cytotoxicity at 250 ug/mL against normal mouse fibroblasts (C3H cells) cells; type: cell-based; how it was run: as §1
[30] = Percent inhibition at 100 ug/mL for focus formation on day +5, using MSV assay on C3H cells with optimal amount of helper virus; type: functional; settings: Mus musculus; how it was run: as §2
[31] = Percent inhibition at 50 ug/mL for focus formation on day +5, using MSV assay on C3H cells with optimal amount of helper virus; type: functional; settings: Mus musculus; how it was run: as §2
[32] = Toxic effect on C3H cell colony formation; type: toxicity, cell-based; settings: mouse, C3H cells; read-out: TD50 (the source's name); how it was run: as §1
[33] = Percent inhibition at 30 ug/mL for focus formation using MLV assay on S+L- cells; type: functional; settings: Mus musculus
[34] = Inhibitory action of Murine leukemia virus titer on S+L-cell in presence of the compound; type: functional; settings: Mus musculus; read-out: ID50 (the source's name)
[35] = Percent inhibition at 30 ug/mL for focus formation on day +5, using MSV assay on C3H cells without the addition of helper virus; type: functional; settings: Mus musculus; how it was run: as §2
[36] = Cytotoxicity at 100 ug/mL against MSV transformed (S+L-cells) cells; type: cell-based; settings: mouse; how it was run: as §1
[37] = Percent inhibition at 100 ug/mL for focus formation on day +10, using MSV assay on C3H cells without the addition of helper virus; type: functional; settings: Mus musculus; how it was run: as §2
[38] = Cytotoxicity at 50 ug/mL against normal mouse fibroblasts (C3H cells) cells; type: cell-based; how it was run: as §1
[39] = Cytotoxicity at 50 ug/mL against MSV transformed (S+L-cells) cells; type: cell-based; settings: mouse; how it was run: as §1
[40] = Percent inhibition at 30 ug/mL for focus formation on day +5, using MSV assay on C3H cells with optimal amount of helper virus; type: functional; settings: Mus musculus; how it was run: as §2
[41] = Percent inhibition at 50 ug/mL for focus formation on day +5, using MSV assay on C3H cells without the addition of helper virus; type: functional; settings: Mus musculus; how it was run: as §2
[42] = Cytotoxicity at 250 ug/mL against MSV transformed (S+L-cells) cells; type: cell-based; settings: mouse; how it was run: as §1
[43] = Percent inhibition at 50 ug/mL for focus formation using MLV assay on S+L- cells; type: functional; settings: Mus musculus
[44] = Percent inhibition at 30 ug/mL for focus formation on day +10, using MSV assay on C3H cells without the addition of helper virus; type: functional; settings: Mus musculus; how it was run: as §2
[45] = Percent inhibition at 50 ug/mL for focus formation on day +10, using MSV assay on C3H cells without the addition of helper virus; type: functional; settings: Mus musculus; how it was run: as §2
[46] = Cytotoxicity at 100 ug/mL against normal mouse fibroblasts (C3H cells) cells; type: cell-based; how it was run: as §1
[47] = Percent inhibition at 200 ug/mL for focus formation on day +5, using MSV assay on C3H cells with optimal amount of helper virus; type: functional; settings: Mus musculus; how it was run: as §2
[48] = Percent inhibition at 200 ug/mL for focus formation using MLV assay on S+L- cells; type: functional; settings: Mus musculus
[49] = Percent inhibition at 200 ug/mL for focus formation on day +10, using MSV assay on C3H cells without the addition of helper virus; type: functional; settings: Mus musculus; how it was run: as §2
[50] = Percent inhibition at 200 ug/mL for focus formation on day +5, using MSV assay on C3H cells without the addition of helper virus; type: functional; settings: Mus musculus; how it was run: as §2

In the case of `O=[N+]([O-])c1cccn2nc([C@@H]3O[C@H](CO)[C@@H](O)[C@H]3O)nc12`, the Colony formation [1] is reported as 79.6%, the inhibition at 2.5 µg/mL [2] is reported as 47% and the inhibition at 5 µg/mL [3] is reported as 62%. It also gave a Colony formation [4] of 46%.
For `C[C@@H]1O[C@@H](c2nc3c([N+](=O)[O-])cccn3n2)[C@H](O)[C@H](O)[C@@H]1O`, the CC50 [5] was 400 µg/mL (≈ 1290 µM).
With `CC1OC(c2nc3c([N+](=O)[O-])cccn3n2)=CC(O)C1O` (stereo unspecified) the inhibition at 3 µg/mL [6] was 0%, the Colony formation [1] was 49% and the Colony formation [7] was 0%. It also gave an IC50 (Murine leukemia virus) of 9 µg/mL (≈ 30.8 µM), an inhibition at 3 µg/mL [8] of 15% and a Colony formation [9] of 71.5%. For the same molecule, the Colony formation [10] was 27%, the inhibition at 5 µg/mL [11] was 30% and the inhibition at 10 µg/mL [12] was 82.5%. For the same molecule, the inhibition at 5 µg/mL [3] was 26%, the Colony formation [13] was 2% and the inhibition at 10 µg/mL [14] was 58%. The inhibition at 10 µg/mL [15] was 64%, the inhibition at 3 µg/mL [16] was 30% and the inhibition at 3 µg/mL [17] was 39%. The inhibition at 5 µg/mL [18] was 50%, the inhibition at 5 µg/mL [19] was 44% and the CC50 [20] was 5 µg/mL (≈ 17.1 µM). The inhibition at 20 µg/mL [21] was 76%, the inhibition at 20 µg/mL [22] was 70% and the CC50 [23] was 62.5 µg/mL (≈ 214 µM). It also gave a Colony formation [4] of 18%, an inhibition at 10 µg/mL [24] of 50% and an inhibition at 20 µg/mL [25] of 91%.
`CC1OC(c2nc3c([N+](=O)[O-])cccn3n2)C(O)C(O)C1=O` (stereo unspecified) gave an inhibition at 100 µg/mL [26] of 80%, an inhibition at 100 µg/mL [27] of 67% and a CC50 [28] of 73 µg/mL (≈ 237 µM). For the same molecule, the Colony formation [29] was 21%, the IC50 (Murine leukemia virus) was 145 µg/mL (≈ 470 µM) and the inhibition at 100 µg/mL [30] was 78%. For the same molecule, the inhibition at 50 µg/mL [31] was 46%, the CC50 [32] was 150 µg/mL (≈ 487 µM) and the inhibition at 30 µg/mL [33] was 35%. For the same molecule, the IC50 [34] was 43 µg/mL, the inhibition at 30 µg/mL [35] was 35% and the Colony formation [36] was 25%. For the same molecule, the inhibition at 100 µg/mL [37] was 42%, the Colony formation [38] was 109% and the Colony formation [39] was 81%. For the same molecule, the inhibition at 30 µg/mL [40] was 31%, the inhibition at 50 µg/mL [41] was 54% and the Colony formation [42] was 0%. It also gave an inhibition at 50 µg/mL [43] of 55%, an inhibition at 30 µg/mL [44] of 0% and an inhibition at 50 µg/mL [45] of 14%. The Colony formation [46] was 76%.
With `C[C@@H]1O[C@@H](c2nc3c([N+](=O)[O-])cccn3n2)[C@H](O)[C@H](O)[C@H]1O` the CC50 [5] was 500 µg/mL (≈ 1610 µM).
`CC1OC(c2nc3c(N)cccn3n2)C(O)C(O)C1O` (stereo unspecified) gave a Colony formation [29] of 108%, an IC50 [34] of 200 µg/mL and an inhibition at 200 µg/mL [47] of 11%. It also gave a Colony formation [36] of 83%, an inhibition at 200 µg/mL [48] of 50% and a Colony formation [42] of 94%. The inhibition at 200 µg/mL [49] was 0%, the inhibition at 200 µg/mL [50] was 0% and the Colony formation [46] was 115%.
